In brackets after ≈: the same amount, converted by molar mass. Where a SMILES comes first, the peptide text is derived from it. [ ]: non-standard residue; d: D form. Gly(1-adamantyl) = N[C@H](C(=O)O)C12CC3CC(CC(C3)C1)C2; Orn = NCCC[C@H](N)C(=O)O
Legend:
[1] = tested on: Staphylococcus epidermidis; assay: Antimicrobial activity against Staphylococcus epidermidis ATCC 12228 by broth dilution method; type: functional
In short: (§1)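 Stored at −70 °C, grown at 35 °C on Columbia sheep-blood agar, then suspended in physiological saline to OD 0.1 AU at 595 nm and diluted 100× in saline. 2 µL inoculum was added to 50 µL cation-adjusted Mueller Hinton II broth. Peptides in methanol (4 g/L stock) were diluted in water, then two-fold in broth (64–1 mg/L). Incubation was 35 °C for 24–48 h. MIC is the lowest concentration inhibiting growth.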

[2] = tested on: Staphylococcus aureus; assay: Antimicrobial activity against Staphylococcus aureus ATCC 29213 by broth dilution method; type: functional
In short: (§2)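 Frozen (−70 °C) stocks grown at 35 °C on Columbia sheep-blood agar, suspended in physiological saline to OD595 0.1, diluted 100×; 2 µL inoculum into 50 µL cation-adjusted Mueller Hinton II broth in 96-well plates. Peptides dissolved in methanol (4 g/L), diluted in water, two-fold serial dilutions in broth (64–1 mg/L). Incubation at 35 °C, 24–48 h; MIC = lowest concentration inhibiting growth.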

[3] = tested on: Pseudomonas aeruginosa; assay: Antimicrobial activity against Pseudomonas aeruginosa ATCC 27853 by broth dilution method; type: functional; in short: as §1
[4] = tested on: Escherichia coli; assay: Antimicrobial activity against Escherichia coli ATCC 25922 by broth dilution method; type: functional; in short: as §1
[5] = tested on: Bacillus cereus; assay: Antimicrobial activity against Bacillus cereus ATCC 11778 by broth dilution method; type: functional; in short: as §1
[6] = tested on: Enterococcus faecalis; assay: Antimicrobial activity against Enterococcus faecalis ATCC 29212 by broth dilution method; type: functional; in short: as §1
[7] = tested on: Staphylococcus aureus; assay: Antimicrobial activity against community acquired methicillin-resistant Staphylococcus aureus isolate 1110301146 by broth dilution method; type: functional; in short: as §2
[8] = tested on: Staphylococcus aureus; assay: Antimicrobial activity against methicillin-resistant Staphylococcus aureus isolate 1110301981 by broth dilution method; type: functional; in short: as §2
[9] = tested on: Staphylococcus aureus; assay: Antimicrobial activity against methicillin-resistant Staphylococcus aureus N229 by broth dilution method; type: functional; in short: as §2
[10] = tested on: Staphylococcus aureus; assay: Antimicrobial activity against methicillin-resistant Staphylococcus aureus N133 by broth dilution method; type: functional; in short: as §2
[11] = tested on: Staphylococcus aureus; assay: Antimicrobial activity against methicillin-resistant Staphylococcus aureus ATCC 49775 by broth dilution method; type: functional; in short: as §2
[12] = tested on: Staphylococcus aureus; assay: Antimicrobial activity against methicillin-resistant Staphylococcus aureus ATCC 43300 by broth dilution method; type: functional; in short: as §2
[13] = Toxicity in Erythrocyte assessed as concentration required to achieve 100% hemolysis after 4 hrs; type: cell-based
In short: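 Heparinized fresh blood was centrifuged (1000g, 10 min, 10 °C). Erythrocytes were washed three times in 0.85% saline and diluted to a 1/25 packed volume. Peptides were prepared as a 1.5 mM stock in 30% DMSO/0.5 mM saline and serially two-fold diluted in triplicate rows. 1% Triton-X served as the full-lysis control. Incubation was 37 °C for 4 h, then centrifugation; supernatant was read. Value is the concentration giving 100% lysis.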

[14] = Therapeutic index, concentration required to achieve 100% hemolysis in erythrocyte to MIC for Staphylococcus aureus ATCC 29213; details: erythrocytes
In short: (§3)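 Therapeutic index was taken as the concentration for 100% haemolysis divided by MIC for the given strain.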

[15] = Therapeutic index, concentration required to achieve 100% hemolysis in erythrocyte to MIC for Escherichia coli ATCC 25922; details: erythrocytes; in short: as §3

| SMILES | MIC [1] [µg/mL] | MIC [2] [µg/mL] | MIC [3] [µg/mL] | MIC [4] [µg/mL] | MIC [5] [µg/mL] | MIC [6] [µg/mL] | MIC [7] [µg/mL] | MIC [8] [µg/mL] | MIC [9] [µg/mL] | MIC [10] [µg/mL] | MIC [11] [µg/mL] | MIC [12] [µg/mL] | Activity [13] [µM] | selectivity ratio ([14]; read-out: Ratio) | selectivity ratio [15] | selectivity ratio ([14]; read-out: TI) |
| --- | --- | --- | --- | --- | --- | --- | --- | --- | --- | --- | --- | --- | --- | --- | --- | --- |
| CC(C)C[C@@H]1NC(=O)[C@H](CCCN)NC(=O)[C@H](C23CC4CC(CC(C4)C2)C3)NC(=O)[C@H](CCCN)NC(=O)[C@@H]2CCCN2C(=O)[C@@H](Cc2ccccc2)NC(=O)[C@H](CCCN)NC(=O)[C@H](CC23CC4CC(CC(C4)C2)C3)NC(=O)[C@H](CCCN)NC(=O)[C@H](C23CC4CC(CC(C4)C2)C3)NC(=O)[C@H](CCCN)NC(=O)[C@@H]2CCCN2C(=O)[C@@H](Cc2ccccc2)NC(=O)[C@H](CCCN)NC1=O | 8 (≈ 4.27 µM) | 16 (≈ 8.54 µM) | 16 (≈ 8.54 µM) | 32 (≈ 17.1 µM) | 4 (≈ 2.13 µM) | 8 (≈ 4.27 µM) | 8 (≈ 4.27 µM) | 8 (≈ 4.27 µM) | 8 (≈ 4.27 µM) | 8 (≈ 4.27 µM) | 16 (≈ 8.54 µM) | 16 (≈ 8.54 µM) | 15.6 | 1 | 1 | – |
| CC(C)[C@@H]1NC(=O)[C@H](CCCN)NC(=O)[C@@H]2CCCN2C(=O)[C@@H](Cc2ccccc2)NC(=O)[C@H](CCCN)NC(=O)[C@H](CC23CC4CC(CC(C4)C2)C3)NC(=O)[C@H](CCCN)NC(=O)[C@H](C(C)C)NC(=O)[C@H](CCCN)NC(=O)[C@@H]2CCCN2C(=O)[C@@H](Cc2ccccc2)NC(=O)[C@H](CCCN)NC(=O)[C@H](CC23CC4CC(CC(C4)C2)C3)NC(=O)[C@H](CCCN)NC1=O | 8 (≈ 4.49 µM) | 8 (≈ 4.49 µM) | 8 (≈ 4.49 µM) | 32 (≈ 18 µM) | 8 (≈ 4.49 µM) | 8 (≈ 4.49 µM) | 8 (≈ 4.49 µM) | 8 (≈ 4.49 µM) | 8 (≈ 4.49 µM) | 8 (≈ 4.49 µM) | 8 (≈ 4.49 µM) | 8 (≈ 4.49 µM) | 31.3 | 3.9 | 3.9 | – |
| CC(C)C[C@@H]1NC(=O)[C@H](CCCN)NC(=O)[C@H](C(C)C)NC(=O)[C@H](CCCN)NC(=O)[C@@H]2CCCN2C(=O)[C@@H](Cc2ccccc2)NC(=O)[C@H](CCCN)NC(=O)[C@H](CC(C)C)NC(=O)[C@H](CCCN)NC(=O)[C@H](C(C)C)NC(=O)[C@H](CCCN)NC(=O)[C@@H]2CCCN2C(=O)[C@@H](Cc2ccccc2)NC(=O)[C@H](CCCN)NC1=O | 8 (≈ 5.01 µM) | 64 (≈ 40 µM) | 64 (≈ 40 µM) | 32 (≈ 20 µM) | 32 (≈ 20 µM) | > 64 | 64 (≈ 40 µM) | 64 (≈ 40 µM) | 64 (≈ 40 µM) | > 64 | 64 (≈ 40 µM) | > 64 | > 500 | 11.7 | 11.7 | – |
| CC(C)C[C@@H]1NC(=O)[C@H](CCCN)NC(=O)[C@H](C(C)C)NC(=O)[C@@H]2CCCN2C(=O)[C@@H](Cc2ccccc2)NC(=O)[C@H](CC(C)C)NC(=O)[C@H](CCCN)NC(=O)[C@H](C(C)C)NC(=O)[C@@H]2CCCN2C(=O)[C@@H](Cc2ccccc2)NC1=O [GRAMICIDIN S] (cyclo(L[dF]PV[Orn]L[dF]PV[Orn])) | 8 (≈ 7.01 µM) | 32 (≈ 28 µM) | 32 (≈ 28 µM) | 64 (≈ 56.1 µM) | 8 (≈ 7.01 µM) | 8 (≈ 7.01 µM) | 16 (≈ 14 µM) | 16 (≈ 14 µM) | 8 (≈ 7.01 µM) | 16 (≈ 14 µM) | 8 (≈ 7.01 µM) | 8 (≈ 7.01 µM) | 62.5 | – | 2 | 2 |
| CC(C)C[C@@H]1NC(=O)[C@H](CCCN)NC(=O)[C@H](C(C)C)NC(=O)[C@H](CCCN)NC(=O)[C@@H]2CCCN2C(=O)[C@@H](Cc2ccccc2)NC(=O)[C@H](CCCN)NC(=O)[C@H](CC23CC4CC(CC(C4)C2)C3)NC(=O)[C@H](CCCN)NC(=O)[C@H](C(C)C)NC(=O)[C@H](CCCN)NC(=O)[C@@H]2CCCN2C(=O)[C@@H](Cc2ccccc2)NC(=O)[C@H](CCCN)NC1=O | 8 (≈ 4.73 µM) | 16 (≈ 9.47 µM) | 16 (≈ 9.47 µM) | 16 (≈ 9.47 µM) | 8 (≈ 4.73 µM) | 32 (≈ 18.9 µM) | 16 (≈ 9.47 µM) | 8 (≈ 4.73 µM) | 16 (≈ 9.47 µM) | 8 (≈ 4.73 µM) | 8 (≈ 4.73 µM) | 8 (≈ 4.73 µM) | 125 | 7.8 | 7.8 | – |
| CC(C)C[C@@H]1NC(=O)[C@H](CCCN)NC(=O)[C@H](C(C)C)NC(=O)[C@@H]2CCCN2C(=O)[C@@H](Cc2ccccc2)NC(=O)[C@H](CC(C)C)NC(=O)[C@H](CCCN)NC(=O)[C@H](C(C)C)NC(=O)[C@H](CCCN)NC(=O)[C@H](CC(C)C)NC(=O)[C@@H]2CCCN2C(=O)[C@@H](Cc2ccccc2)NC(=O)[C@H](C(C)C)NC(=O)[C@H](CCCN)NC1=O (cyclo(L[Orn]V[Orn]L[dF]PV[Orn]L[Orn]V[dF]P)) | 8 (≈ 5.06 µM) | 16 (≈ 10.1 µM) | 32 (≈ 20.2 µM) | 64 (≈ 40.5 µM) | 4 (≈ 2.53 µM) | 8 (≈ 5.06 µM) | – | – | – | – | – | – | 3.9 | 0.2 | 0.1 | – |
| NCCC[C@@H]1NC(=O)[C@H](C23CC4CC(CC(C4)C2)C3)NC(=O)[C@H](CCCN)NC(=O)[C@@H]2CCCN2C(=O)[C@@H](Cc2ccccc2)NC(=O)[C@H](CCCN)NC(=O)[C@H](C23CC4CC(CC(C4)C2)C3)NC(=O)[C@H](CCCN)NC(=O)[C@@H]2CCCN2C(=O)[C@@H](Cc2ccccc2)NC1=O (cyclo([Orn][dF]P[Orn][Gly(1-adamantyl)][Orn][dF]P[Orn][Gly(1-adamantyl)])) | 4 (≈ 3.01 µM) | 8 (≈ 6.03 µM) | 8 (≈ 6.03 µM) | 16 (≈ 12.1 µM) | 8 (≈ 6.03 µM) | 8 (≈ 6.03 µM) | 8 (≈ 6.03 µM) | 8 (≈ 6.03 µM) | 8 (≈ 6.03 µM) | 8 (≈ 6.03 µM) | – | – | 500 | 62.5 | 62.5 | – |
| CC(C)C[C@@H]1NC(=O)[C@H](CCCCN)NC(=O)[C@H](C(C)C)NC(=O)[C@@H]2CCCN2C(=O)[C@@H](Cc2ccc(O)cc2)NC(=O)[C@H](CC(C)C)NC(=O)[C@H](CCCCN)NC(=O)[C@H](C(C)C)NC(=O)[C@H](CCCCN)NC(=O)[C@H](CC(C)C)NC(=O)[C@@H]2CCCN2C(=O)[C@@H](Cc2ccc(O)cc2)NC(=O)[C@H](C(C)C)NC(=O)[C@H](CCCCN)NC1=O (cyclo(KLKV[dY]PLKVKL[dY]PV)) | – | – | – | – | – | – | – | – | – | – | – | – | 3.9 | – | – | – |
| CC(C)C[C@@H]1NC(=O)[C@H](CCCCN)NC(=O)[C@H](C(C)C)NC(=O)[C@@H]2CCCN2C(=O)[C@@H](Cc2ccc(O)cc2)NC(=O)[C@H](CC(C)C)NC(=O)[C@H](CCCCN)NC(=O)[C@H](C(C)C)NC(=O)[C@H](CCCCN)NC(=O)[C@H](CC(C)C)NC(=O)[C@@H]2CCCN2C(=O)[C@@H](Cc2ccc(O)cc2)NC(=O)[C@H](C(C)C)NC(=O)[C@H](CCCCN)NC1=O (cyclo(VKLKV[dY]PLKVKL[dY]P)) | 64 (≈ 38.3 µM) | > 64 | > 64 | > 64 | 32 (≈ 19.2 µM) | 32 (≈ 19.2 µM) | – | – | – | – | – | – | – | – | – | – |
